# Experimental data as given in ChEMBL document CHEMBL1649510, “Nonsense and missense mutations in FCY2 and FCY1 genes are responsible for flucytosine resistance and flucytosine-fluconazole cross-resistance in clinical isolates of Candida lusitaniae” (2009).
# Key:
# Type in all cases: functional
# Clavispora lusitaniae [1] = assay: Antifungal activity against Candida lusitaniae CL38-5 expressing FCY21 gene by microdilution method
# Outline: (§1)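 CLSI broth microdilution using twofold dilutions in RPMI 1640 with about 10³ cells/ml, incubated 48 h at 35°C. Final ranges were 0.5–256 μg/ml flucytosine and 0.25–128 μg/ml fluconazole. Cross-resistance was tested with a flucytosine gradient at constant fluconazole (8 or 16 μg/ml). MIC was read by automated plate reader as the lowest concentration giving 50% growth inhibition versus the drug-free control.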
# Clavispora lusitaniae [2] = assay: Antifungal activity against REPF URA3 fcy1-deficient Candida lusitaniae by microdilution method; outline: as §1
# Clavispora lusitaniae [3] = assay: Antifungal activity against Candida lusitaniae CL216 by microdilution method; outline: as §1
# Clavispora lusitaniae [4] = assay: Antifungal activity against Candida lusitaniae CL128 by microdilution method; outline: as §1
# Clavispora lusitaniae [5] = assay: Antifungal activity against Candida lusitaniae CL31 by microdilution method; outline: as §1
# Clavispora lusitaniae [6] = assay: Antifungal activity against fcy1-deficient Candida lusitaniae by microdilution method; outline: as §1
# Clavispora lusitaniae [7] = assay: Antifungal activity against Candida lusitaniae CL38 by microdilution method; outline: as §1
# Clavispora lusitaniae [8] = assay: Antifungal activity against Candida lusitaniae 42720 by microdilution method; outline: as §1
# Clavispora lusitaniae [9] = assay: Antifungal activity against Candida lusitaniae CL42 by microdilution method; outline: as §1
# Clavispora lusitaniae [10] = assay: Antifungal activity against Candida lusitaniae CL48 by microdilution method; outline: as §1
# Clavispora lusitaniae [11] = assay: Antifungal activity against Candida lusitaniae CL26 by microdilution method; outline: as §1
# Clavispora lusitaniae [12] = assay: Antifungal activity against fcy1(1-26)-deficient Candida lusitaniae by microdilution method; outline: as §1
# Clavispora lusitaniae [13] = assay: Antifungal activity against Candida lusitaniae CL29 by microdilution method; outline: as §1
# Clavispora lusitaniae [14] = assay: Antifungal activity against Candida lusitaniae CL174 by microdilution method; outline: as §1
# Clavispora lusitaniae [15] = assay: Antifungal activity against fcy1(1-119)-deficient Candida lusitaniae by microdilution method; outline: as §1
# Clavispora lusitaniae [16] = assay: Antifungal activity against Candida lusitaniae CL38-5 expressing FCY2 gene by microdilution method; outline: as §1
# Clavispora lusitaniae [17] = assay: Antifungal activity against Candida lusitaniae CL119 by microdilution method; outline: as §1
# Clavispora lusitaniae [18] = assay: Antifungal activity against Candida lusitaniae 6936 by microdilution method; outline: as §1
# Clavispora lusitaniae [19] = assay: Antifungal activity against Candida lusitaniae CL38-5 expressing URA3 gene by microdilution method; outline: as §1
# Clavispora lusitaniae [20] = assay: Antifungal activity against Candida lusitaniae CL32 by microdilution method; outline: as §1
Structure (SMILES),MIC (Clavispora lusitaniae [1]),MIC (Clavispora lusitaniae [2]),MIC (Clavispora lusitaniae [3]),MIC (Clavispora lusitaniae [4]),MIC (Clavispora lusitaniae [5]),MIC (Clavispora lusitaniae [6]),MIC (Clavispora lusitaniae [7]),MIC (Clavispora lusitaniae [8]),MIC (Clavispora lusitaniae [9]),MIC (Clavispora lusitaniae [10]),MIC (Clavispora lusitaniae [11]),MIC (Clavispora lusitaniae [12]),MIC (Clavispora lusitaniae [13]),MIC (Clavispora lusitaniae [14]),MIC (Clavispora lusitaniae [15]),MIC (Clavispora lusitaniae [16]),MIC (Clavispora lusitaniae [17]),MIC (Clavispora lusitaniae [18]),MIC (Clavispora lusitaniae [19]),MIC (Clavispora lusitaniae [20])
OC(Cn1cncn1)(Cn1cncn1)c1ccc(F)cc1F [FLUCONAZOLE],2 µg/mL,2 µg/mL,1 µg/mL,1 µg/mL,2 µg/mL,2 µg/mL,2 µg/mL,2 µg/mL,4 µg/mL,2 µg/mL,≤ 0.25 µg/mL,2 µg/mL,2 µg/mL,1 µg/mL,2 µg/mL,2 µg/mL,1 µg/mL,2 µg/mL,2 µg/mL,≤ 0.25 µg/mL
Nc1nc(=O)[nH]cc1F [FLUCYTOSINE],32 µg/mL,≤ 0.5 µg/mL,32 µg/mL,32 µg/mL,32 µg/mL,128 µg/mL,32 µg/mL,≤ 0.5 µg/mL,64 µg/mL,32 µg/mL,64 µg/mL,128 µg/mL,128 µg/mL,64 µg/mL,128 µg/mL,≤ 0.5 µg/mL,32 µg/mL,≤ 0.5 µg/mL,32 µg/mL,128 µg/mL
